“Also recorded” adds a separate entry of the source. Like-named read-outs stand apart in the source and are kept apart here.
Columns and labels:
[1] = system: Ect1/E6E7 normal-type human ectocervical cells; assay: mammalian cell cytotoxicity counter screen, Ect1/E6E7; type: cell-based; settings: for Selectivity Index SIEct1: (EC50 for Ect1 cells)/(EC50 for T. vaginalis); for EC50: read-out: EC50 Ect1 Normal Cervical, Ect1/E6E7 cytotoxicity
Trichomonas vaginalis = assay: imaging-based T. vaginalis viability assay; type: cell-based; settings: for EC50: Trichomonas vaginalis; for effect of oxygen level on antitrichomonal activity: aerobic, microaerophilic and anaerobic atmospheres compared; for extent of elimination of trichomonads: strict anaerobic atmosphere; for EC50 T. vaginalis: imaging assay, 17 h incubation, microaerophilic unless specified
[2] = system: Lactobacillus acidophilus; assay: Lactobacillus acidophilus viability assay; type: cell-based; settings: for effect on growth and viability of L. acidophilus: anaerobic conditions, at the concentrations tested (Figure 8); for EC50: read-out: EC50 L. acidophilus, anaerobic, 18 h
Outline: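 Bacteria from MRS agar colonies were suspended in MRS broth, vortexed and dispensed into 96-well plates. Test compound was added in DMSO (0.5% final). Baseline OD 600 nm was read, then plates were incubated 18 h at 37 °C under anaerobic conditions (GasPak EZ Anaerobe sachets). OD 600 nm was read again to determine change from baseline.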

[3] = system: NIH/3T3 mouse fibroblast cells; assay: mammalian cell cytotoxicity counter screen, NIH/3T3; type: cell-based; settings: read-out: EC50 3T3 Mouse Fibroblast; NIH/3T3 cytotoxicity
Outline: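 NIH/3T3 mouse fibroblasts were maintained in DMEM with 5% FetalClone III. Viability was read by MTT or by a Calcein AM/Hoechst 33342 live-cell-area imaging assay. For imaging, a DMSO stock (40 μM Calcein AM, 160 μM Hoechst) was diluted 1:5 in PBS and added. After 30 min, Hoechst-stained nuclei were imaged and cells were scored live or dead by green fluorescence.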

T. vaginalis infection = settings: after a single course of treatment; cited from earlier work
[4] = 17 h, read-out: EC50 T. vaginalis

Compound | effect of oxygen level on antitrichomonal activity (Trichomonas vaginalis) | EC50 [1] [µM] | EC50 [2] [µM] | EC50 [3] [µM] | other results
COC1=CC(=O)c2c(O)c3c(c(O)c2C1=O)CC(C)(O)OC3 (stereo not drawn) [compound 1, fusarubin] | decreased as oxygen was introduced | – | – | – | Selectivity Index SIEct1 [1]: 30; EC50 (Trichomonas vaginalis; [4]): 2.5 µM; extent of elimination of trichomonads (Trichomonas vaginalis): partial elimination
COC1=CC(=O)c2c(O)c(C)c(CC(C)=O)c(O)c2C1=O [compound 2, javanicin] | – | – | – | – | Selectivity Index SIEct1 [1]: 3.1; EC50 (Trichomonas vaginalis; [4]): 1.3 µM
COC1=CC(=O)c2c(O)ccc(O)c2C1=O [compound 9, 2-Methoxynaphthazarin] | decreased as oxygen was introduced | – | – | – | extent of elimination of trichomonads (Trichomonas vaginalis): complete elimination
O=C1C(O)=C([C@H]2CC[C@H](c3ccc(Cl)cc3)CC2)C(=O)c2ccccc21 [compound 37, atovaquone, reference compound] | – | – | – | – | Selectivity Index SIEct1 [1]: < 0.1
COC(=O)[C@@]12Oc3cc4c(c(O)c3C(=O)C1=C(O)CC[C@@H]2O)[C@@H]1C=C[C@@]2(C4)C(=O)c3cc(C)cc(O)c3C(O)=C2C1=O [compound 46, xanthoquinodin A1] | maintained consistent potency | – | – | – | Selectivity Index SIEct1 [1]: ~ 20; effect on growth and viability of L. acidophilus [2]: near equipotent activity against T. vaginalis and L. acidophilus; also recorded: significant inhibition; EC50 (Trichomonas vaginalis; read-out: average EC50 against T. vaginalis): 3 µM
C/C=C/[C@@H]1C=C[C@@H]2C[C@H](C)CC[C@H]2[C@]1(C)/C(O)=C1/C(=O)[C@@H](CO)N(C)C1=O [compound 49, 5’-epiequisetin] | – | – | – | – | EC50 T. vaginalis (Trichomonas vaginalis): Inactive
C/C=C/[C@@H]1C=C[C@@H]2C[C@H](C)CC[C@H]2[C@]1(C)/C(O)=C1/C(=O)N[C@@H](CO)C1=O [compound 50, trichosetin] | – | 34 | > 50 | 30 | –
CC1=C[C@H]2C[C@@H](C)CC[C@@H]2[C@@](C)(/C(O)=C2\C(=O)[C@H](CO)N(C)C2=O)[C@H]1/C=C/C=C/C[C@@H](C)O [compound 52, 5’-epipyrrolocin A] | – | – | – | – | EC50 T. vaginalis (Trichomonas vaginalis): Inactive
C/C=C/C=C/C1C(C)=CC2CC(C)CCC2C1(C)/C(O)=C1\C(=O)NC(CO)C1=O (stereo not drawn) [compound 53, beauversetin] | no statistically significant change in EC50 value | 35 | > 50 | 35 | effect on growth and viability of L. acidophilus [2]: no effect
C/C=C/C=C/[C@H]1C(C)=C[C@H]2C[C@@H](C)CC[C@@H]2[C@@]1(C)/C(O)=C1/C(=O)N[C@@H](CO)C1=O [compound 54, 5’-epibeauversetin] | – | – | – | – | EC50 T. vaginalis (Trichomonas vaginalis): Inactive
C/C=C/C=C/[C@H]1C(C)=C[C@H]2C[C@@H](C)CC[C@@H]2[C@@]1(C)/C(O)=C1\C(=O)[C@H](CO)N(C)C1=O [compound 56, 5’-epiphomasetin] | – | – | – | – | EC50 T. vaginalis (Trichomonas vaginalis): Inactive
Cc1ncc([N+](=O)[O-])n1CCO [metronidazole, reference compound] | maintained consistent potency | – | – | – | effect on growth and viability of L. acidophilus [2]: no inhibition; patients cleared of the infection (T. vaginalis infection): > 90%
CCS(=O)(=O)CCn1c([N+](=O)[O-])cnc1C [tinidazole] | – | – | – | – | patients cleared of the infection (T. vaginalis infection): > 90%
equisetin [compound 48] | – | 35 | > 50 | 100 | toxicity to / inhibition of L. acidophilus ([2]; at concentrations up to 50 μM): non-toxic
phomasetin [compound 55] | – | 7 | > 50 | 10 | –
pyrrolocin A [compound 51] | – | 10 | > 50 | 6 | –

— article PMC10782576 (ACS infectious diseases, 2019)
